Experimental data from ChEMBL document CHEMBL4346740, “Development of novel lithocholic acid derivatives as vitamin D receptor agonists” (Bioorg Med Chem, 2019).
Calls of active or inactive are those of the source. The calls are words filed in the database; no cut-off is given here.

Columns and labels:
[1] = biological target: T1, Vitamin D3 receptor (Homo sapiens) (UniProt P11473); experiment: Transactivation of VDR in human […] cell assessed as cell differentiation at 10^-7 to 10^-5 M measured after 4 days by NBT dye-based assay
T1 sequence (whole entry): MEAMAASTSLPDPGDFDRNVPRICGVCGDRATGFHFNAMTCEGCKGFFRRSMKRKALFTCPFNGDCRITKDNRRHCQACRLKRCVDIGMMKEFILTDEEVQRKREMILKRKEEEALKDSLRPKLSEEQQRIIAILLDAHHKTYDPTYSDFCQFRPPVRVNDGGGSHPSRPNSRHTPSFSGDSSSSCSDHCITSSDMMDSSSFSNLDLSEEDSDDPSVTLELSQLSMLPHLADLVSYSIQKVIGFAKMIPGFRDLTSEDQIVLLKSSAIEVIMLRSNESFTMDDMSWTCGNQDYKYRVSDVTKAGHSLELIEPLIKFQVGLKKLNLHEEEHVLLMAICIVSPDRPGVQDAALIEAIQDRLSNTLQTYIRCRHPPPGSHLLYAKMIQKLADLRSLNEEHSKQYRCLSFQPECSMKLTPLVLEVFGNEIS
Summary of the method: (§1)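 HL-60 cells grown in RPMI-1640 with 5% FBS, diluted to 8.0 × 10^4 cells/mL. Compound added from ethanol solution; ethanol-only control; 1α,25(OH)2D3 run alongside each time. Incubated 4 days at 37 °C, 5% CO2. Cells then exposed 20 min at 37 °C to 0.2% NBT with TPA (200 ng/mL) in PBS. Formazan-positive percentage scored in at least 200 cells.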

[2] = biological target: T1, Vitamin D3 receptor (Homo sapiens); experiment: Transactivation of human VDR expressed in COS-7 cells transfected with mouse […] for 24 hrs by luciferase based reporter gene assay; assay type: cell-based
Summary of the method: (§2)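 COS-7 cells in DMEM with 5% FCS, lipofected at 24 h with SPPx3-TK-LUC (three mouse osteopontin VDRE copies), pCMX-hVDR and pRL-CMV. After 4 h, switched to DMEM with 1% FCS. Next day, compound, 1α,25(OH)2D3 or ethanol vehicle added for 24 h. Lysate luciferase normalized to sea pansy internal control; triplicate.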

[3] = biological target: T2, Vitamin D3 receptor (Bos taurus) (UniProt Q28037); experiment: Displacement of [3H]1alpha,25(OH)2D3 from bovine thymus VDR incubated for 19 hrs by radioactivity based competitive binding assay
T2 sequence (whole entry): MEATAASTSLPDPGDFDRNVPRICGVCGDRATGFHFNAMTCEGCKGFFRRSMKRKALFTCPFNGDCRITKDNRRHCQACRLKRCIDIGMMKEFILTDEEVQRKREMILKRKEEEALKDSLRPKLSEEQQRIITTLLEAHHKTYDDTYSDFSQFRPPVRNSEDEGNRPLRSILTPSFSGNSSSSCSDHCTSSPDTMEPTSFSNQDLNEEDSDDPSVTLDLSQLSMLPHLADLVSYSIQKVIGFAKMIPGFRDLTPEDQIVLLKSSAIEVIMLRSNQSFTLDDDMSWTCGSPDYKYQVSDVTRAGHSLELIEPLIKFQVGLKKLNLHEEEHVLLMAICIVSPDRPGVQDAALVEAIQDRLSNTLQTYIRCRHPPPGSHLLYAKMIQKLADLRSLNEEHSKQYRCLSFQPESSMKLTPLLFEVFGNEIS
Summary of the method: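 Bovine thymus VDR in 0.05 M phosphate buffer (pH 7.4) with 0.3 M KCl and 5 mM DTT. Incubated 19 h at 4 °C with 0.072 nM [3H]1α,25(OH)2D3 plus graded amounts of analog or vehicle. Bound and free ligand separated on dextran-coated charcoal (20 min, 4 °C), then centrifuged at 1000g. Supernatant radioactivity counted; run in duplicate.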

[4] = biological target: T1, Vitamin D3 receptor (Homo sapiens); experiment: Transactivation of human VDR expressed in COS-7 cells transfected with mouse osteopontin VDRE at >1 uM measured after 24 hrs by luciferase based reporter gene assay; assay type: cell-based; summary of the method: as §2
[5] = biological target: T1, Vitamin D3 receptor (Homo sapiens); experiment: Transactivation of VDR in human […] cell assessed as cell differentiation at 10^-5 M measured after 4 days by NBT dye-based assay; summary of the method: as §1

| SMILES | Activity [1] | Activity [2] | also measured |
| --- | --- | --- | --- |
| C[C@H](CCC(=O)O)[C@H]1CC[C@H]2[C@@H]3CC[C@@H]4C[C@H](OC(=O)c5ccccc5)CC[C@]4(C)[C@H]3CC[C@]12C | inactive |  |  |
| C[C@H](CCC(=O)O)[C@H]1CC[C@H]2[C@@H]3CC[C@@H]4C[C@H](OS(C)(=O)=O)CC[C@]4(C)[C@H]3CC[C@]12C |  | Active | Activity [3]: Active |
| C[C@H](CCC(=O)O)[C@H]1CC[C@H]2[C@@H]3CC[C@@H]4C[C@H](OC(=O)C(F)(F)F)CC[C@]4(C)[C@H]3CC[C@]12C | inactive |  | Activity [4]: Active |
| C[C@H](CCC(=O)O)[C@H]1CC[C@H]2[C@@H]3CC[C@@H]4C[C@H](NS(C)(=O)=O)CC[C@]4(C)[C@H]3CC[C@]12C | Active |  |  |
| COC(=O)O[C@@H]1CC[C@@]2(C)[C@H](CC[C@@H]3[C@@H]2CC[C@]2(C)[C@@H]([C@H](C)CCC(=O)O)CC[C@@H]32)C1 | inactive |  |  |
| CC(=O)O[C@@H]1CC[C@@]2(C)[C@H](CC[C@@H]3[C@@H]2CC[C@]2(C)[C@@H]([C@H](C)CCC(=O)O)CC[C@@H]32)C1 |  | Active | Activity [5]: Active |
